Numbering of substitutions follows the chain as printed. Where two headings read alike, the source gives them in different places.
Legend:
CLC-0 E166A mutant [1] = target: T1, CLC-0 E166A mutant (Torpedo marmorata, UniProt P21564, C212S/E166A); test: Single-channel recordings, channels expressed in Xenopus oocytes; assay type: cell-based; conditions: 0.1 mM CPA cytoplasmic side; −100 mV
T1 sequence (P21564 1-805 E166A/C212S): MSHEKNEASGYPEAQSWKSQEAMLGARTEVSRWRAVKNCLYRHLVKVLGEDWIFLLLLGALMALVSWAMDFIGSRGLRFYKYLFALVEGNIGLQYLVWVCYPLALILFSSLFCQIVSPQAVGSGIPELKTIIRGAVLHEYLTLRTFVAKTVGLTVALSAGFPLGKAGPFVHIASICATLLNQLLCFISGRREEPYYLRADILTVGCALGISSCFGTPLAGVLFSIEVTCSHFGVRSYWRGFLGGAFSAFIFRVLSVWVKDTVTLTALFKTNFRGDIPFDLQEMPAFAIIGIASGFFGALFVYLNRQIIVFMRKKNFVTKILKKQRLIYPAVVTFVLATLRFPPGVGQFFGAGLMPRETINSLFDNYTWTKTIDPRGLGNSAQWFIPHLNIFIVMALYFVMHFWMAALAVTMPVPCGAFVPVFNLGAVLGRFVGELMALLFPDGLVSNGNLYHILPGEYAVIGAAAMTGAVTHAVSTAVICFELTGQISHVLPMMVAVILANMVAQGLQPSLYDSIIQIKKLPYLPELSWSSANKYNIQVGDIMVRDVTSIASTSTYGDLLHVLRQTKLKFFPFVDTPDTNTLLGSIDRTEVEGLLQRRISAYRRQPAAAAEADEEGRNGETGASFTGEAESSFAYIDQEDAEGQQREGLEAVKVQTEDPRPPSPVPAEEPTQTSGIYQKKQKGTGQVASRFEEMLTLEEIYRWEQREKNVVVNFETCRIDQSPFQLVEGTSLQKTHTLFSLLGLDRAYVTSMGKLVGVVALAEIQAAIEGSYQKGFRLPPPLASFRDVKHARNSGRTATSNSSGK
In short: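 Single channels were expressed in Xenopus oocytes from cRNA made from a pBluescript construct. Currents were recorded at −100 mV with cytoplasmic CPA at 100 μM, filtered at 200 Hz (four-pole Bessel) and digitized at 1 kHz. Average dwell time of nonconducting events was analysed from the single-channel traces.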

CLC-0 E166A mutant [2] = target: T1, CLC-0 E166A mutant; conditions: ref Traverso et al., 2003; cited from earlier work
[3] = target: T2, CLC-0 E166C/K519M mutant (E127/K519M) (Torpedo marmorata, UniProt P21564, C212S/E166C/K519M); assay type: cell-based; conditions: for IC50: read-out: Apparent affinity (K1/2)
T2 sequence (P21564 1-805 E166C/C212S/K519M): T1 sequence (P21564 1-805 E166A/C212S) with A166C, K519M
In short: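 CLC-0 mutants in the C212S background were transfected into HEK293 cells with lipofectamine and recorded 1–3 d later as excised inside-out patches. Both sides held 130 mM NaCl, 5 mM MgCl2, 10 mM HEPES and 1 mM EGTA, pH 7.4. CPA was perfused continuously onto the cytoplasmic face. Steady-state current over the last 10 ms was normalized to bracketing blocker-free controls and fitted to a Langmuir function for K1/2. Values are mean ± SEM of ~4–6 patches.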

O=C(O)COc1ccc(Cl)cc1 [CPA, p-chlorophenoxy acetate]
averaged time of nonconducting (blocked) events (CLC-0 E166A mutant [1]): ~55 ms
CPA-blocking affinity of E166A relative to wild-type channel (higher) (CLC-0 E166A mutant [2]): > 100 fold
IC50 ([3]; −40 mV): 378 ± 7 µM
IC50 ([3]; −60 mV): 271 ± 5 µM
IC50 ([3]; −80 mV): 194 ± 4 µM
IC50 ([3]; −100 mV): 141 ± 5 µM
IC50 ([3]; −120 mV): 98 ± 4 µM
IC50 ([3]; −140 mV): 69 ± 4 µM
IC50 ([3]; −160 mV): 51 ± 4 µM
apparent koff ([3]; −160 mV): 10.5 s⁻¹
apparent kon ([3]; −160 mV): 170000 M⁻¹ s⁻¹
